Compound activity as filed in PubChem BioAssay.
This is a sample that favours compounds with a hit; in the whole collection about 5.9% have one here.
T cruzi growth – T. cruzi intracellular proliferation inhibitors, primary screen, cell-based, beta-gal Tulahuen parasites, NIH3T3 host, luminescence; T. cruzi beta-gal in NIH3T3, GalScreen luminescence, 90 h; inhibition, % at 8.34 µM; 77,000 compounds, 5.9% hits; AID 624255, 2012;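 active = mean inhibition above about 93%, with at least 55% of replicates each passing it, limit read from the data, passing the limit was not always enough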
Pf Dd2 inh – P. falciparum Dd2 growth inhibitors, primary screen, SYBR Green fluorescence, single dose replicates; activity change, % at 10 µM; 94,000 compounds, 2.3% hits; 72 h; hits give low values; in the data active = activity change below about -80%
GASC1 inh – inhibitors of GASC-1 (KDM4C) histone demethylase, primary screen, biochemical, single concentration HTS | 96,000 compounds, 0.15% hits | Lysine-specific demethylase 4C (Homo sapiens), Q9H3R0 | GST-KDM4C 2-372, H3K9me3 peptide, LANCE TR-FRET | inhibition, % at 12.5 µM;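 active = mean replicate inhibition above about 25%, with at least 55% of replicates also reaching it, limit read from the data, passing the limit was not always enough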
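Material: N-terminal GST-fused human GASC-1 (KDM4C) fragment, residues 2-372. Input: 10 nM enzyme. Incubation: enzyme reaction 30 min, then detection 60 min, both room temperature. Doses: one test concentration per compound. Read-out basis: inhibition from TR-FRET ratio decrease. Detection: LANCE TR-FRET, excitation 340 nm, emissions 618 and 671 nm.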
IDH1 R132H inh – inhibitors of IDH1 R132H reductase, primary screen, biochemical, plate reader, single point; diaphorase/resazurin fluorescence, 60 min; inhibition, % at 10 µM; 70,000 compounds, 0.18% hits; in the data active = inhibition above about 34%;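 also: 0% = DMSO and 100% = no enzyme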
Target sequence (O75874 whole entry R132H): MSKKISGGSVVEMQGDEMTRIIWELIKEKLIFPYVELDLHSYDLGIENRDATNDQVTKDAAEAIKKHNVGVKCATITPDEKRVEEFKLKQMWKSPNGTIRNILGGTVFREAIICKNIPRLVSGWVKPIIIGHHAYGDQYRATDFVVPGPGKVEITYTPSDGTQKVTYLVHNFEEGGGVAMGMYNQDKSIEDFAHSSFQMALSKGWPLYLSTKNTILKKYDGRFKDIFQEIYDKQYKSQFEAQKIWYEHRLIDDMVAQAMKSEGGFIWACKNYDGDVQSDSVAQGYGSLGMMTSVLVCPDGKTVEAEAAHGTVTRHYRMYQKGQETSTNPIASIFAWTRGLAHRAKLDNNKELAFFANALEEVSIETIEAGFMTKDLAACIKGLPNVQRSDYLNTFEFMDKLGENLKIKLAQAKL
An asterisk follows results filed as active; x = not tested or not shown; ! = not confirmed by another sample.

SMILES | T cruzi growth | Pf Dd2 inh | GASC1 inh | IDH1 R132H inh
O=C(CN1CCN(C2CCCC2)CC1)Nc1ccc([N+](=O)[O-])cc1C(=O)Nc1ccccc1F | x | x | x | 0
C[C@H]1CN([C@@H](C)CO)C(=O)c2cccc(NC(=O)c3nc4ccccc4s3)c2O[C@H]1CN(C)Cc1ccc(C(=O)Nc2ccccc2N)cc1 | 97* | -91* | -1 | x
O=C(CC1(O)C(=O)Nc2ccc([N+](=O)[O-])cc21)c1ccccc1 (stereo not given) | x | x | x | 0
Cc1cccc(OCC(=O)Nc2cccc(-c3nc4cc(C)ccc4o3)c2)c1 | x | x | x | 0
C[C@@H]1CN([C@@H](C)CO)C(=O)c2cc(NC(=O)NC3CCCCC3)ccc2O[C@@H](C)CCCCO[C@@H]1CN(C)Cc1ccncc1 | 87 | -5 | 1 | 0
CN1C(=O)c2cc(NC(=O)Nc3ccccc3Cl)ccc2OC[C@H]2O[C@@H](CC(=O)O)CC[C@@H]21 | 14 | 5 | 49* | x
C[C@@H]1CN([C@H](C)CO)C(=O)c2cc(NC(=O)Nc3ccccc3)ccc2O[C@@H](C)CCCCO[C@@H]1CN(C)C(=O)NC1CCCCC1 | -21 | -85* | -1 | x
COc1ccc(-c2nn(-c3ccccc3)cc2C2NC(=O)NC(C)=C2C(=O)OCc2ccccc2)cc1 (stereo not given) | x | x | x | 0
C[C@H]1CN([C@@H](C)CO)C(=O)CCCn2cc(nn2)CO[C@@H]1CN(C)C(=O)Nc1ccc(N2CCCCC2)cc1 | -18 | -89*! | 0 | -11
COc1ccccc1-c1ccc2c(c1)O[C@@H](CN(C)C(=O)c1ccncc1)[C@H](C)CN([C@@H](C)CO)S2(=O)=O | 62 | -8 | 32* | 36*
COC(=O)C(C)Sc1ncnc2scc(-c3ccc(Cl)cc3)c12 (stereo not given) | x | x | x | 0
COc1ccccc1NC(=O)CSc1nnc(-c2ccc([N+](=O)[O-])cc2)n1-c1ccccc1 | x | x | x | 2
O=C(NCCC(c1ccc(F)cc1)c1ccco1)c1cccs1 (stereo not given) | x | x | x | 0
C[C@@H]1CN([C@@H](C)CO)C(=O)Cc2cc(NC(=O)Nc3ccccc3)ccc2O[C@H]1CN(C)Cc1ccc(Oc2ccccc2)cc1 | 72 | -87* | 1 | 1
C[C@@H]1CN([C@H](C)CO)C(=O)c2cc(NC(=O)Nc3ccc(F)cc3)ccc2O[C@@H](C)CCCCO[C@@H]1CN(C)S(=O)(=O)c1cccs1 | -47 | -84* | -1 | x
CCn1c(=O)c(C(=O)NCCO)c(O)c2ccccc21 | x | x | x | 0
Oc1c(C(Nc2ccccn2)c2c(F)cccc2Cl)cc(Cl)c2cccnc12 (stereo not given) | x | x | x | 0
C[C@@H]1CN([C@H](C)CO)C(=O)Cc2cc(NC(=O)Nc3ccc(C(F)(F)F)cc3)ccc2O[C@H]1CN(C)C(=O)Nc1cccc2ccccc12 | 36 | -85* | -2 | 0
COc1cccc(NC(=O)N2[C@H](CO)[C@H](c3ccccc3)[C@H]2CNCC(C)C)c1 | 45 | -82* | 0 | x
COc1ccc(CN(C)C[C@H]2OCCCC[C@@H](C)Oc3ccc(NC(=O)CCCCCC(=O)Nc4ccccc4N)cc3C(=O)N([C@H](C)CO)C[C@@H]2C)cc1 | x | -83* | 1 | x
C[C@@H](C(=O)N(C)C[C@@H]1OCc2ccccc2-c2c(n(C)c3ccccc23)C(=O)N([C@@H](C)CO)C[C@@H]1C)c1ccccc1 | x | -86* | 2 | x
O=C1C(=O)N(CCN2CCOCC2)C(c2ccc(Cl)cc2)C1C(=O)c1cccs1 (stereo not given) | x | x | x | 0
Cc1ccccc1S(=O)(=O)N1[C@@H](C#N)[C@@H](c2ccc(-c3ccc(F)cc3)cc2)[C@@H]1CO | 107* | -13 | -3 | x
CC(C)(O)C#Cc1cccc(-c2nc(C(=O)N[C@@H]3CCN(Cc4ccccc4)C3)cc3c2[C@H](CCO)N(S(=O)C(C)(C)C)C3)c1 (stereo not given in full) | x | -82* | -4 | x
CC(C)CC#Cc1ccc2c(c1)O[C@H](CN(C)C(=O)Cc1cccnc1)[C@@H](C)CN([C@@H](C)CO)S2(=O)=O | x | -22 | 3 | 54*
SMILES | T cruzi growth | Pf Dd2 inh | GASC1 inh | IDH1 R132H inh
CCCNC(=O)C[C@@H]1C[C@H]2c3cc(NC(=O)CN(C)C)ccc3O[C@H]2[C@H](CO)O1 | 16 | 24 | 40* | 45*
C[C@H](CO)N1C[C@H](C)[C@@H](CN(C)C(=O)Nc2ccccc2)Oc2ccc(NC(=O)Nc3ccc(C(F)(F)F)cc3)cc2CC1=O | 28 | -85* | -1 | 2
CO[C@@H]1CN(C)C(=O)c2cc(NC(=O)c3nc4ccccc4s3)ccc2OC[C@@H](C)N(Cc2ccncc2)C[C@H]1C | 84 | -87* | 1 | 3
COc1cccc(OC)c1C(=O)Nc1cccc(-c2nc3ncccc3o2)c1 | x | x | x | 2
COc1ccc(NC(=O)N2CC(=O)N3[C@@H](CO)[C@H](c4ccc(C#CCC5CCCC5)cc4)[C@@H]3C2)cc1 | x | -90* | -3 | x
CN(C)CC(=O)N[C@H]1CC[C@H](CCn2cc(CN(C)C)nn2)O[C@H]1CO | 60 | 1 | 92* | 101*
COc1ccc(Cl)cc1NC(=O)Cn1cnc2sc3c(c2c1=O)CCC(C)C3 (stereo not given) | x | x | x | 0
Cc1ccc(S(=O)(=O)N(C)C[C@@H]2Oc3cc(C#Cc4ccncc4)ccc3S(=O)(=O)N([C@@H](C)CO)C[C@@H]2C)cc1 | -9 | -85* | -14 | -2
Cc1ccc(C)c(N(CC(=O)Nc2ccc(Br)c(Cl)c2)S(C)(=O)=O)c1 | x | x | x | 0
N#C[C@@H]1[C@H](c2ccc(C#CC3CCCCC3)cc2)[C@H](CO)N1C(=O)Nc1ccc(F)cc1 | x | -88* | -2 | x
COc1ccc(NC(=O)CC2NC(=O)NC2=O)cc1 (stereo not given) | x | x | x | 0
CN(C)c1ccc2c(c1)[C@@H]1C[C@@H](CC(=O)NCC3CC3)O[C@@H](CO)[C@@H]1O2 | 54 | 4 | 32* | -12
CCOc1ccc(NC(=O)CN2C(=O)c3ccccc3S2(=O)=O)cc1 | x | x | x | 0
CN(C)C=NC(=O)c1ccc(-c2cccs2)s1 | x | x | x | 0
Cc1ccc(S(=O)(=O)Nc2ccc3c(c2)C(=O)N([C@@H](C)CO)C[C@H](C)[C@@H](CN(C)C(=O)Nc2ccc(C(F)(F)F)cc2)OCCCC[C@H](C)O3)cc1 | 94 | -82* | -1 | 7
O=C1C(=O)N(CCN2CCOCC2)C(c2ccncc2)C1C(=O)c1cc2ccccc2o1 (stereo not given) | x | x | x | 0
C[C@@H]1CN([C@@H](C)CO)S(=O)(=O)c2ccc(C#Cc3ccncc3)cc2O[C@H]1CN(C)S(=O)(=O)c1ccccc1 | 82 | -61 | -7 | 0
COc1ccc2c3c(n(C)c2c1)[C@H](CO)N(C(=O)C1CCC1)CC31CCN(C(=O)CN(C)C)CC1 | x | -82* | 0 | x
Cc1noc(C)c1S(=O)(=O)Nc1ccc2c(c1)CC(=O)N([C@H](C)CO)C[C@@H](C)[C@@H](CN(C)Cc1ccc(C(=O)Nc3ccccc3N)cc1)O2 | x | -89* | -2 | 8
